Measurements as given in ChEMBL document CHEMBL3632484, “Synthesis and preliminary biological evaluation of a small library of hybrid compounds based on Ugi isocyanide multicomponent reactions with a marine natural product scaffold” (Bioorg Med Chem Lett, 2015).
Converted amounts (≈) assume the structure as drawn.

Assays:
[1] = Antineuroinflammatory activity in LPS-primed rat neonatal microglia assessed as inhibition of PMA-stimulated release of TXB2 after 70 mins; type: functional
Procedure, shortened: (§1)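 Rat microglia primed with E. coli LPS, then stimulated with PMA (1 μM) for 70 min. Release of superoxide (O2–) and of TXB2 is measured, and the IC50 is the concentration that inhibits release. Short-term viability is checked in parallel by LDH release (LDH50 = 50% of total cellular LDH). Data come from 1–4 independent experiments.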

[2] = Antineuroinflammatory activity in LPS-primed rat neonatal microglia assessed as inhibition of PMA-stimulated release of O2- after 70 mins; type: functional; procedure, shortened: as §1
[3] = Cytotoxicity against rat neonatal microglia assessed as cell viability by lactate dehydrogenase release assay; conditions: read-out: LD50 (the source's name)
Procedure, shortened: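 Rat microglia were primed with E. coli LPS and then stimulated with PMA (1 μM) for about 70 min. LDH release was measured as short-term viability. LDH50 is the concentration causing release of 50% of the total cellular LDH content. Data come from 1–4 independent experiments.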

[4] = system: Plasmodium falciparum; assay: Antiplasmodial activity against chloroquine-susceptible Plasmodium falciparum 3D7 infected in human O+ erythrocytes after 72 hrs by SYBR Green based parasite proliferation assay; type: functional, organism-based; conditions: 3D7, 72 h
[5] = Selectivity index, ratio of IC50 for African green monkey Vero cells to IC50 for chloroquine-susceptible Plasmodium falciparum 3D7; type: toxicity, cell-based; conditions: read-out: Ratio IC50
Procedure, shortened: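 Index calculated as Vero cell IC50 divided by the IC50 against chloroquine-susceptible P. falciparum 3D7. The 3D7 IC50 is the concentration giving 50% parasite survival, reported in nM as the mean ± standard error of three experiments.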

[6] = system: Vero; assay: Cytotoxicity against African green monkey Vero cells; type: cell-based; conditions: Chlorocebus sabaeus
Procedure, shortened: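 IC50 in mammalian Vero cells, reported in nM as the mean of three experiments.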

[7] = system: Mycobacterium tuberculosis; assay: Antimycobacterial activity against Mycobacterium tuberculosis H37Rv ATCC 27294 by microplate alamar blue assay; type: functional
Procedure, shortened: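 Minimum inhibitory concentration by microplate Alamar blue assay against the H37Rv laboratory strain, reported in μg/mL as the mean of three experiments.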

SMILES: [C-]#[N+][C@@]12CCC(=C)[C@H]3[C@H](CC(C)(C)NC(=O)CN(CCC(C)C)C(=O)c4ccncc4)C[C@H](C)[C@@H](CC[C@@H]1C)[C@@H]32
- IC50 [1]: 3000 nM
- IC50 [2]: > 10000 nM
- CC50 [3]: > 10000 nM
- IC50 [4]: 11.5 nM
- selectivity ratio [5]: 1720
- IC50 [6]: 19800 nM
- MIC [7]: 14.9 µg/mL (≈ 27.2 µM)

SMILES: [C-]#[N+][C@@]12CCC(=C)[C@H]3[C@H](CC(C)(C)NC(=O)CN(CCNc4ccnc5cc(Cl)ccc45)C(C)=O)C[C@H](C)[C@@H](CC[C@@H]1C)[C@@H]32
- IC50 [1]: 800 nM
- IC50 [2]: 1700 nM
- CC50 [3]: 5000 nM
- IC50 [4]: 11.1 nM
- selectivity ratio [5]: 2570
- IC50 [6]: 28600 nM
- MIC [7]: 17.9 µg/mL (≈ 29 µM)

SMILES: [C-]#[N+][C@@]12CCC(=C)[C@H]3[C@H](CC(C)(C)NC(=O)CN(CCNc4ccnc5cc(Cl)ccc45)C(=O)c4ccncc4)C[C@H](C)[C@@H](CC[C@@H]1C)[C@@H]32
- IC50 [1]: 900 nM
- IC50 [2]: 5000 nM
- CC50 [3]: 5000 nM
- IC50 [4]: 3.6 nM
- selectivity ratio [5]: 7150
- IC50 [6]: 25800 nM
- MIC [7]: 52 µg/mL (≈ 76.3 µM)

SMILES: [C-]#[N+][C@@]12CCC(=C)[C@H]3[C@H](CC(C)(C)NC(=O)CNC(=O)c4ccncc4)C[C@H](C)[C@@H](CC[C@@H]1C)[C@@H]32
- IC50 [1]: 1100 nM
- IC50 [2]: > 10000 nM
- CC50 [3]: > 10000 nM
- IC50 [4]: 6.3 nM
- MIC [7]: 102 µg/mL (≈ 214 µM)

SMILES: [C-]#[N+][C@@]12CCC(=C)[C@H]3[C@H](CC(C)(C)NC(=O)C(c4ccccc4)N(CCC(C)C)C(=O)c4ccncc4)C[C@H](C)[C@@H](CC[C@@H]1C)[C@@H]32 (mixture of isomers)
- IC50 [1]: 100 nM
- IC50 [2]: > 10000 nM
- CC50 [3]: > 10000 nM
- IC50 [4]: 13 nM
- selectivity ratio [5]: 3780
- IC50 [6]: 49200 nM
- MIC [7]: 56.4 µg/mL

SMILES: [C-]#[N+]C(C)(C)C[C@@H]1C[C@H](C)[C@H]2CC[C@H](C)[C@@]3([N+]#[C-])CCC(=C)[C@@H]1[C@H]23 [DIISOCYANOAMPHILECTENE]
- IC50 [1]: 230 nM
- IC50 [2]: > 10000 nM
- CC50 [3]: > 10000 nM
- IC50 [4]: 1.2 nM
- selectivity ratio [5]: 83100
- IC50 [6]: 99700 nM
- MIC [7]: 3.2 µg/mL (≈ 9.86 µM)

SMILES: NNC(=O)c1ccncc1 [ISONIAZID]
- MIC [7]: 0.44 µg/mL (≈ 3.21 µM)
